Results pooled from the literature.
Compare with care: the assays were run in different laboratories.
Target: Myosin light chain kinase, smooth muscle (MYLK, Homo sapiens, UniProt Q15746)

SMILES | test | setting | remaining binding
CNC(=O)[C@@H]1CC[C@@H](n2c(-c3ccc4cnccc4c3)nc3ccc(C(=O)NCc4cccc(C(N)=O)c4)cc32)C1 | binding, competition with immobilised ligand | 1 µM | 100%
O=C(c1ccc(Nc2ncc(Cl)c(-c3ccc(Cl)s3)n2)cc1)N1CCC(N2CCCC2)CC1 | binding, competition with immobilised ligand | 1 µM | 66%
N[C@@H]1CCN(c2nccc(-c3cnn4ncccc34)n2)C1 | binding | 1 µM | 100%
CS(=O)(=O)N1CCCC(NC(=O)[C@H](CCC2CCCCC2)NC(=O)c2ccc(CNC(=O)c3cnc4ccccn34)cc2)C1 (some centres unmarked) | cell-free assay, competition with immobilised ligand | 0.1 µM | 100%
CN(c1nccc(-c2cnn3ncccc23)n1)C1CC1 | binding | 1 µM | 100%
C=CC(=O)N1CCC(C(=O)NCC(=O)N2CCN(c3nc(-c4cnc(N)nc4C(F)F)nc(N4CCOCC4)n3)CC2)CC1 | binding, competition with immobilised ligand | 1 µM | 61%
NS(=O)(=O)c1cc(NC(=O)C2(c3ccccc3Cl)CC2)ccc1Oc1cccc(Cl)c1 | cell-free assay, competition with immobilised ligand | 1 µM | 72%
O=C(NCCCN1CCOCC1)c1ccc(Nc2ncc(Cl)c(-c3ccc(Cl)s3)n2)cc1 | binding, competition with immobilised ligand | 1 µM | 89%
COc1cccc(CNC(=O)c2nc3scc(COCc4ccc(C(=O)O)cc4)c3c(=O)[nH]2)c1 | cell-free assay, competition with immobilised ligand | 1 µM | 100%
CN(CCCC(F)(F)F)c1nccc(-c2cnn3ncccc23)n1 | binding | 1 µM | 100%
O=C(NCCCN1CCOCC1)c1ccc(Nc2nccc(-c3cc4ccccc4s3)n2)cc1 | binding, competition with immobilised ligand | 1 µM | 94%
CC1CCCN1c1nccc(-c2cnn3ncccc23)n1 (centres unmarked) | binding | 1 µM | 97%
COc1cnc(Nc2cccc(S(N)(=O)=O)c2)nc1N1CCN(c2ccccc2)C(=O)C1 | binding, competition with immobilised ligand | 1 µM | 97%
CC(=O)c1c(NS(C)(=O)=O)c2cc(-c3ccc(Cl)cc3)c(-c3ccc(Cl)cc3Cl)nc2n(C)c1=O | cell-free assay, competition with immobilised ligand | 1 µM | 93%
C[C@H]1CCN(c2nccc(-c3cnn4ncccc34)n2)C1 | binding | 1 µM | 91%
O=C(Nc1c[nH]nc1C(=O)NC1CCNCC1)c1cc(F)cc(F)c1 | binding, competition with immobilised ligand | 1 µM | 100%
O=C(NCc1ncc(C(F)(F)F)cc1Cl)c1ccc2c(c1)C1(CCS(=O)(=O)CC1)[C@H](C1CC1)N2S(=O)(=O)c1ccc(F)cc1 | cell-free assay, competition with immobilised ligand | 1 µM | 77%
CN(C)c1ncc(F)c(-c2cnn3ncccc23)n1 | binding | 1 µM | 98%
C[C@@]1(Cc2ccc(C#N)cc2)C(=O)N(c2cc(Cl)cc(Cl)c2)c2ncc(C(=O)NC3(c4nc(C5CCC5)no4)CC3)n21 | cell-free assay, competition with immobilised ligand | 1 µM | 100%
C[C@@H](c1ccc(-n2cnc3c(N)ncnc32)cc1)N1CCc2nn(C)c(Cc3ccccc3)c2C1=O | binding, competition with immobilised ligand | 0.1 µM | 94%
